Experimental findings from ChEMBL document CHEMBL4402612, “Heterodimeric Analogues of the Potent Y1R Antagonist 1229U91, Lacking One of the Pharmacophoric C-Terminal Structures, Retain Potent Y1R Affinity and Show Improved Selectivity over Y4R” (J Med Chem, 2020) are described below.

The target in assay [1] is T1, Neuropeptide Y receptor type 4 (Homo sapiens, UniProt P50391). As to the kind of experiment: Agonist activity at Y4R in human HEK293T cells assessed as increase in beta-arrestin recruitment incubated for 60 mins by Hoechst 33342 dye based fluorescence analysis relative to pancreatic polypeptide.
T1 sequence (P50391 whole entry): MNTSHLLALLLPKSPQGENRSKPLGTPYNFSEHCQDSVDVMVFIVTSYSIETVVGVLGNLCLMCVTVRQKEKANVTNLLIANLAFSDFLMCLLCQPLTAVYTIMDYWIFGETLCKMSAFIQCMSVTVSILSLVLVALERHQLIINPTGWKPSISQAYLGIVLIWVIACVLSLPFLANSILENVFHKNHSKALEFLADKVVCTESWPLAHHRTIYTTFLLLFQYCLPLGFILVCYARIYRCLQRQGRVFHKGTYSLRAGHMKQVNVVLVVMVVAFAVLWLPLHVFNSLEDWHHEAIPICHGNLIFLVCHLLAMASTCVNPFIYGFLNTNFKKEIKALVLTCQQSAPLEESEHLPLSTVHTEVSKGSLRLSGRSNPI
Assay [2] has as its target T1, Neuropeptide Y receptor type 4. As to the kind of experiment: Agonist activity at Y4R in human HEK293T cells assessed as increase in beta-arrestin recruitment incubated for 60 mins by Hoechst 33342 dye based fluorescence analysis. Background: Recruitment of arrestin is a read-out of receptor activation apart from second messengers.
Assay [3] has as its target T2, Neuropeptide Y receptor type 1 (Homo sapiens, UniProt P25929).
T2 sequence (P25929 whole entry): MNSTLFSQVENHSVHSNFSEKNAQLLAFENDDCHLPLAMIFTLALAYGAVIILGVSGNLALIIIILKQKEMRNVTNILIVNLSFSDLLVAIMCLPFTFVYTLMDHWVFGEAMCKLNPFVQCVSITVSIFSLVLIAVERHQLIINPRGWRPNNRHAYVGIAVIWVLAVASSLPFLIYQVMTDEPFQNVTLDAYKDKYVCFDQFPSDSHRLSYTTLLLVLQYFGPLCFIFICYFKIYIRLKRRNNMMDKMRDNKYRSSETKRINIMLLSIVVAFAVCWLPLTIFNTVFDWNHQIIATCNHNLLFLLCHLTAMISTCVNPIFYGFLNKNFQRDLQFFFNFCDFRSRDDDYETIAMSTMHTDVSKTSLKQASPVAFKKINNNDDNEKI
Put plainly: Displacement of (sCy5)-[Lys2 Arg4]-BVD15 from GFP-tagged Y1R in human HEK293T cells assessed as inhibitory constant incubated for 5 mins followed by (sCy5)-[Lys2 Arg4]-BVD15 addition and measured after 30 mins by fluorescence based assay. In kind it is cell-based.

The species named for another assay is Homo sapiens. Put plainly: Selectivity index, ratio of Ki of GFP-tagged Y4R in human HEK293T cells to Ki GFP-tagged Y1R in human HEK293T cells. The assay is classed as cell-based. The method, boiled down:
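Ratio of mean Ki values, Y4/Y1, from whole-cell competition binding in tetracycline-induced 293TR Y1-GFP or Y4-GFP cells. Tracer was 100 nM (sCy5)-[Lys²Arg⁴]-BVD15, added after 5 min competitor preincubation, then 30 min at 37 °C, with imaging read-out.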

Assay [4] addresses T1, Neuropeptide Y receptor type 4. Put plainly: Displacement of (sCy5)-[Lys2 Arg4]-BVD15 from GFP-tagged Y4R in human HEK293T cells assessed as inhibitory constant incubated for 5 mins followed by (sCy5)-[Lys2 Arg4]-BVD15 addition and measured after 30 mins by fluorescence based assay. In kind it is cell-based. The method, boiled down: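 Competitors (10^-10–10^-6 M) added in HBSS/0.1% BSA with H33342 for 5 min, then 100 nM final (sCy5)-[Lys²Arg⁴]-BVD15 for 30 min at 37 °C. Washed and imaged confocally; granule counts per cell. Non-specific binding with 100 nM PP.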

Broadly, the EC50 is the concentration needed to bring the measured effect to its halfway point. The Ki is a dissociation constant, usually derived from enzyme kinetics or from competition with a known ligand.

SMILES strings stand for the structures. Positions of bridges follow the written chain, without caps; N, C: chain ends. Non-standard residues stand in square brackets, D forms with d. Residues, ends and D or L forms follow the SMILES beside them. Chains are numbered I, II in the order given. Orn = NCCC[C@H](N)C(=O)O; Dab = NCC[C@H](N)C(=O)O; Dap = NC[C@H](N)C(=O)O

In the case of `CC[C@H](C)[C@H](N)C(=O)N[C@H]1CCC(=O)NCCCC[C@@H](C(=O)N[C@@H](Cc2ccc(O)cc2)C(=O)N[C@@H](CCCNC(=N)N)C(=O)N[C@@H](CC(C)C)C(=O)N[C@@H](CCCNC(=N)N)C(=O)N[C@@H](Cc2ccc(O)cc2)C(N)=O)NC(=O)[C@@H]2CCCN2C(=O)[C@@H](NC(=O)[C@@H](N)[C@@H](C)CC)CCC(=O)NCCCC[C@@H](C(=O)N[C@@H](Cc2ccc(O)cc2)C(=O)N[C@@H](CCCNC(=N)N)C(=O)N[C@@H](CC(C)C)C(=O)N[C@@H](CCCNC(=N)N)C(=O)N[C@@H](Cc2ccc(O)cc2)C(N)=O)NC(=O)[C@@H]2CCCN2C1=O` (I: H-IEPKYRLRY-NH2 / II: H-IEPKYRLRY-NH2; amide I:2-II:4, I:4-II:2), in assay [1], the Rmax is 56.4%. For the same compound, the concentration giving a half-maximal response (EC50) in assay [2] was 23.4 nM. For the same compound, the values for the Ki in assay [3] and in assay [4] were 25.1 nM and 158 nM, respectively. Moreover, in the assay filed under Homo sapiens, the Ratio Ki was 6.3.
In the case of `CC[C@H](C)[C@H](N)C(=O)N[C@H]1CCC(=O)NCC[C@@H](C(=O)N[C@@H](Cc2ccc(O)cc2)C(=O)N[C@@H](CCCNC(=N)N)C(=O)N[C@@H](CC(C)C)C(=O)N[C@@H](CCCNC(=N)N)C(=O)N[C@@H](Cc2ccc(O)cc2)C(N)=O)NC(=O)[C@@H]2CCCN2C(=O)[C@@H](NC(=O)[C@@H](N)[C@@H](C)CC)CCC(=O)NCC[C@@H](C(=O)N[C@@H](Cc2ccc(O)cc2)C(=O)N[C@@H](CCCNC(=N)N)C(=O)N[C@@H](CC(C)C)C(=O)N[C@@H](CCCNC(=N)N)C(=O)N[C@@H](Cc2ccc(O)cc2)C(N)=O)NC(=O)[C@@H]2CCCN2C1=O` (I: H-IEP[Dab]YRLRY-NH2 / II: H-IEP[Dab]YRLRY-NH2; amide I:2-II:4, I:4-II:2), in assay [1], the Rmax was found to be 43.8%. In addition, the concentration giving a half-maximal response (EC50) in assay [2] is 30.2 nM. The results for the Ki in assay [3] and in assay [4] were 8.13 nM and 155 nM, respectively. In the assay filed under Homo sapiens, the Ratio Ki came to 19.
In the case of `CC[C@H](C)[C@H](N)C(=O)N[C@H]1CCC(=O)NC[C@@H](C(=O)N[C@@H](Cc2ccc(O)cc2)C(=O)N[C@@H](CCCNC(=N)N)C(=O)N[C@@H](CC(C)C)C(=O)N[C@@H](CCCNC(=N)N)C(=O)N[C@@H](Cc2ccc(O)cc2)C(N)=O)NC(=O)[C@@H]2CCCN2C(=O)[C@@H](NC(=O)[C@@H](N)[C@@H](C)CC)CCC(=O)NC[C@@H](C(=O)N[C@@H](C)C(=O)N[C@@H](CCCNC(=N)N)C(=O)N[C@@H](CC(C)C)C(=O)N[C@@H](CCCNC(=N)N)C(=O)N[C@@H](Cc2ccc(O)cc2)C(N)=O)NC(=O)[C@@H]2CCCN2C1=O` (I: H-IEP[Dap]ARLRY-NH2 / II: H-IEP[Dap]YRLRY-NH2; amide I:2-II:4, I:4-II:2), the Rmax in assay [1] is 52.3%. For the same compound, in assay [2], the EC50 was 37.2 nM. The Ki in assay [3] is 2.34 nM; in assay [4], 631 nM. Moreover, the Ratio Ki in the assay listed under Homo sapiens was 269.
In the case of `CC[C@H](C)[C@H](N)C(=O)N[C@H]1CCC(=O)NC[C@@H](C(=O)N[C@@H](Cc2ccc(O)cc2)C(=O)N[C@@H](CCCNC(=N)N)C(=O)N[C@@H](CC(C)C)C(=O)N[C@@H](C)C(=O)N[C@@H](Cc2ccc(O)cc2)C(N)=O)NC(=O)[C@@H]2CCCN2C(=O)[C@@H](NC(=O)[C@@H](N)[C@@H](C)CC)CCC(=O)NC[C@@H](C(=O)N[C@@H](Cc2ccc(O)cc2)C(=O)N[C@@H](C)C(=O)N[C@@H](CC(C)C)C(=O)N[C@@H](CCCNC(=N)N)C(=O)N[C@@H](Cc2ccc(O)cc2)C(N)=O)NC(=O)[C@@H]2CCCN2C1=O` (I: H-IEP[Dap]YALRY-NH2 / II: H-IEP[Dap]YRLAY-NH2; amide I:2-II:4, I:4-II:2), the Rmax in assay [1] is -9.5%. In addition, the figures for the Ki in assay [3] and in assay [4] were 31.6 nM and 912 nM, respectively. In the assay filed under Homo sapiens, the Ratio Ki came out at 32.
On to `CC[C@H](C)[C@H](N)C(=O)N[C@H]1CCC(=O)NC[C@@H](C(=O)N[C@@H](Cc2ccc(O)cc2)C(=O)N[C@@H](CCCNC(=N)N)C(=O)N[C@@H](CC(C)C)C(=O)N[C@@H](CCCNC(=N)N)C(=O)N[C@@H](Cc2ccc(O)cc2)C(N)=O)NC(=O)[C@@H]2CCCN2C(=O)[C@@H](NC(=O)[C@@H](N)[C@@H](C)CC)CCC(=O)NC[C@@H](C(=O)N[C@@H](Cc2ccc(O)cc2)C(=O)N[C@@H](CCCNC(=N)N)C(=O)N[C@@H](C)C(=O)N[C@@H](CCCNC(=N)N)C(=O)N[C@@H](Cc2ccc(O)cc2)C(N)=O)NC(=O)[C@@H]2CCCN2C1=O` (I: H-IEP[Dap]YRARY-NH2 / II: H-IEP[Dap]YRLRY-NH2; amide I:2-II:4, I:4-II:2), for which, in assay [1], the Rmax came to 48.2%. In addition, the EC50 in assay [2] is 12.9 nM. The Ki was 0.275 nM in assay [3] and 129 nM in assay [4]. In addition, the Ratio Ki in the assay filed under Homo sapiens worked out at 427.
On to `CC[C@H](C)[C@H](N)C(=O)N[C@H]1CCC(=O)NC[C@@H](C(=O)N[C@@H](Cc2ccc(O)cc2)C(=O)N[C@@H](CCCNC(=N)N)C(=O)N[C@@H](CC(C)C)C(=O)N[C@@H](CCCNC(=N)N)C(=O)N[C@@H](Cc2ccc(O)cc2)C(N)=O)NC(=O)[C@@H]2CCCN2C(=O)[C@@H](NC(=O)[C@@H](N)[C@@H](C)CC)CCC(=O)NC[C@@H](C(=O)N[C@@H](Cc2ccc(O)cc2)C(=O)N[C@@H](CCCNC(=N)N)C(=O)N[C@@H](CC(C)C)C(=O)N[C@@H](C)C(=O)N[C@@H](Cc2ccc(O)cc2)C(N)=O)NC(=O)[C@@H]2CCCN2C1=O` (I: H-IEP[Dap]YRLAY-NH2 / II: H-IEP[Dap]YRLRY-NH2; amide I:2-II:4, I:4-II:2), for which the Rmax in assay [1] came to 50.2%. The EC50 in assay [2] is 5.13 nM. Further, the values for the Ki in assay [3] and in assay [4] were 0.363 nM and 170 nM, respectively. For the same compound, in the assay filed under Homo sapiens, the Ratio Ki stood at 427.
Regarding `CC[C@H](C)[C@H](N)C(=O)N[C@H]1CCC(=O)NC[C@@H](C(=O)N[C@@H](Cc2ccc(O)cc2)C(=O)N[C@@H](CCCNC(=N)N)C(=O)N[C@@H](CC(C)C)C(=O)N[C@@H](CCCNC(=N)N)C(=O)N[C@@H](Cc2ccc(O)cc2)C(N)=O)NC(=O)[C@@H]2CCCN2C(=O)[C@@H](NC(=O)[C@@H](N)[C@@H](C)CC)CCC(=O)NC[C@@H](C(=O)N[C@@H](Cc2ccc(O)cc2)C(=O)N[C@@H](CCCNC(=N)N)C(=O)N[C@@H](CC(C)C)C(=O)N[C@@H](CCCNC(=N)N)C(=O)N[C@@H](C)C(N)=O)NC(=O)[C@@H]2CCCN2C1=O` (I: H-IEP[Dap]YRLRA-NH2 / II: H-IEP[Dap]YRLRY-NH2; amide I:2-II:4, I:4-II:2), the Rmax in assay [1] amounted to 55.2%. Besides, the concentration giving a half-maximal response (EC50) in assay [2] was 6.76 nM. Moreover, the inhibitory constant (Ki) in assay [3] is 0.257 nM; in assay [4], 174 nM. Moreover, the Ratio Ki in the assay filed under Homo sapiens amounted to 676.
For the compound `CC[C@H](C)[C@H](N)C(=O)N[C@H]1CCC(=O)NC[C@@H](C(=O)N[C@@H](Cc2ccc(O)cc2)C(=O)N[C@@H](CCCN=C(N)N)C(=O)N[C@@H](CC(C)C)C(=O)N[C@@H](CCCN=C(N)N)C(=O)N[C@@H](Cc2ccc(O)cc2)C(N)=O)NC(=O)[C@@H]2CCCN2C(=O)[C@@H](NC(=O)[C@@H](N)[C@@H](C)CC)CCC(=O)NC[C@@H](C(=O)N[C@@H](Cc2ccc(O)cc2)C(=O)N[C@@H](CCCN=C(N)N)C(=O)N[C@@H](CC(C)C)C(=O)N[C@@H](CCCN=C(N)N)C(=O)N[C@@H](Cc2ccc(O)cc2)C(N)=O)NC(=O)[C@@H]2CCCN2C1=O` (I: H-IEP[Dap]YRLRY-NH2 / II: H-IEP[Dap]YRLRY-NH2; amide I:2-II:4, I:4-II:2), in assay [1], the Rmax was in the range of 21.8 to 36.1%. In assay [2], the EC50 is 11.2 to 37.2 nM. Moreover, the results for the Ki in assay [3] and in assay [4] were 0.295 to 1.02 nM and 41.7 to 89.1 nM, respectively. Besides, in the assay listed under Homo sapiens, the Ratio Ki was in the range of 87 to 141.
With `CC[C@H](C)[C@H](N)C(=O)N[C@H]1CCC(=O)NCCC[C@@H](C(=O)N[C@@H](Cc2ccc(O)cc2)C(=O)N[C@@H](CCCNC(=N)N)C(=O)N[C@@H](CC(C)C)C(=O)N[C@@H](CCCNC(=N)N)C(=O)N[C@@H](Cc2ccc(O)cc2)C(N)=O)NC(=O)[C@@H]2CCCN2C(=O)[C@@H](NC(=O)[C@@H](N)[C@@H](C)CC)CCC(=O)NCCC[C@@H](C(=O)N[C@@H](Cc2ccc(O)cc2)C(=O)N[C@@H](CCCNC(=N)N)C(=O)N[C@@H](CC(C)C)C(=O)N[C@@H](CCCNC(=N)N)C(=O)N[C@@H](Cc2ccc(O)cc2)C(N)=O)NC(=O)[C@@H]2CCCN2C1=O` (I: H-IEP[Orn]YRLRY-NH2 / II: H-IEP[Orn]YRLRY-NH2; amide I:2-II:4, I:4-II:2), the Rmax in assay [1] came to 33%. For the same compound, in assay [2], the concentration for a half-maximal effect (EC50) is 4.27 nM. The figures for the inhibition constant Ki in assay [3] and in assay [4] were 12.9 nM and 63.1 nM, respectively. Besides, in the assay listed under Homo sapiens, the Ratio Ki was found to be 4.9.
